Source: ChEMBL document CHEMBL1154325, “Cytotoxic clerodane diterpenoids from Casearia obliqua” (J Nat Prod, 2009)
pIC50: −log10 of the molar value.

Experiments:
[1] = system: HL-60; assay: Cytotoxic activity against human HL60 cells after 69 hrs by MTT assay; type: functional, cell-based; settings: HL-60, 69 h
Outline: (§1)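 Cells were grown in RPMI 1640 with 10% FBS, 2 mM glutamine, penicillin and streptomycin at 37 °C under 5% CO2, then plated. After 24 h, compounds in DMSO were added at 0.39-25 µg/mL, with doxorubicin at 0.01-0.58 µg/mL as positive control. After 69 h, MTT at 0.5 mg/mL was added for 3 h. Formazan was dissolved in DMSO and read at 595 nm. IC50 came from nonlinear regression.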

[2] = system: SF-295; assay: Cytotoxic activity against human SF295 cells after 69 hrs by MTT assay; type: functional, cell-based; settings: SF-295, 69 h; outline: as §1
[3] = system: MDA-MB-435 (Homo sapiens); assay: Cytotoxic activity against human MDA-MB-435 cells after 69 hrs by MTT assay; settings: MDA-MB-435, 69 h
[4] = system: HCT-8; assay: Cytotoxic activity against human HCT8 cells after 69 hrs by MTT assay; type: functional, cell-based; settings: HCT-8, 69 h; outline: as §1

C=C/C(C)=C/C[C@]1(C)[C@H]2C[C@@H](OC(C)=O)C=C3[C@H](OC(C)=O)O[C@@H](OC(C)=O)[C@@]32[C@H](OC(=O)c2ccc(O)cc2)C[C@@H]1C [CASEOBLIQUIN A]
pIC50 [1]: < 5.30 | pIC50 [2]: < 5.30 | pIC50 [3]: < 5.30 | pIC50 [4]: < 5.30

COc1cccc2c1C(=O)c1c(O)c3c(c(O)c1C2=O)C[C@@](O)(C(=O)CO)C[C@@H]3O[C@H]1C[C@H](N)[C@H](O)[C@H](C)O1 [DOXORUBICIN]
pIC50 [1]: 7.15 | pIC50 [2]: 6.12 | pIC50 [3]: 6.92 | pIC50 [4]: 5.82

C=C/C(C)=C/C[C@]1(C)[C@H]2C[C@H](O)C=C3[C@H](OC(C)=O)O[C@@H](OC(C)=O)[C@@]32[C@H](OC(=O)/C=C/c2ccccc2)C[C@@H]1C
pIC50 [1]: < 5.30 | pIC50 [2]: < 5.30 | pIC50 [3]: < 5.30 | pIC50 [4]: < 5.30
